Only some compounds are listed: those with a hit (about 2.1% of all), similar ones and a draw of the others.
Statin myotox sup: suppression of simvastatin myotoxicity | AID 602340 | 0.78% of 330,000 active | C2C12 myotubes + simvastatin, ATP luminescence, 48 h; scaled: DMSO 0, geranylgeraniol control 100 | rescue of ATP level, % at 7.49 µM;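 active means mean ATP rescue above about 67%, or every replicate alone reaching that limit, limit read from the data, passing the limit was not always enough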;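 further: myotubes were challenged with 10 µM simvastatin during compound exposure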
A3G deaminase: APOBEC3G (human) deaminase inhibition | 0.28% of 330,000 active | AID 493012 | inhibition, % at 20 µM | Q9HC16 | recombinant A3G, ssDNA deamination FAM/TAMRA fluorescence;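 active means inhibition of at least 40% at 20 µM, with no more than 30% in the related APOBEC3A deaminase screen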;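 further: plate controls were DMSO wells with A3G for no effect and wells lacking A3G enzyme for full effect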
A3A deaminase: human APOBEC3A DNA deaminase inhibition. P31941. recombinant A3A, FAM/TAMRA ssDNA deamination fluorescence. inhibition, % at 20 µM. 0.41% of 330,000 active. AID 493011;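 active means at least 40% inhibition at 20 µM here, with at most 30% in a related deaminase screen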;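 further: plate controls were A3A with DMSO for no effect and wells lacking A3A enzyme for full effect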
Mot1-301 SUMO: blocks SUMOylation pathway, rescuing yeast Mot1-301 growth; 1% of 320,000 active; S. cerevisiae Mot1-301 growth rescue, ATP luminescence, 38.5C; percent above DMSO median, 100 means doubled; growth rescue, % at 18.8 µM; AID 2716;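 active means every valid replicate shows activation above 250% relative to neutral control wells; inactive means the rest, any valid replicate at or below 250%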;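 further: OY570 slx delta 5 strain wells were the positive control but not used for scaling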
ARFGAP1 inh: inhibitors of rat ARFGAP1; Q62848; inhibition, % at 16.5 µM; 0.26% of 360,000 active; Arfgap1-stimulated ARF1 GTP hydrolysis, GDP FP detection; AID 651572;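 active means inhibition above a per-plate limit, mean inhibition of low control wells plus 3 SD, cut at about 25% in these data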;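 further: 0% = DMSO wells with enzyme and 100% = wells lacking Arfgap1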
Target sequence (Q62848 1-136 limits assumed): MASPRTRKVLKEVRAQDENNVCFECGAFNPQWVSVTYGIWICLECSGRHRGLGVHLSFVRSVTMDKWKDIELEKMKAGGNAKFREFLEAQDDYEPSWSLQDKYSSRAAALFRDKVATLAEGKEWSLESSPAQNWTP
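Material: rat Arfgap1 catalytic domain, aa 1-136; also added: human ARF1(Δ1-17)-GTP substrate; compound dosing: one concentration, 16.5 µM, DMSO 1.26%; incubation: GTP hydrolysis reaction 2 h at 25 °C; measured by: Tracer-displacement fluorescence polarization with EDTA stop, 620/688 nm; evaluation: % inhibition from polarization; repeats: one replicate per compound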
ASAP1 inh: ASAP1 ArfGAP inhibition; 0.19% of 360,000 active; AID 624377; ASAP1-stimulated ARF1 GTP hydrolysis, GDP FP detection; Q9ULH1; inhibition, % at 16.5 µM; in the data active means inhibition above about 25%;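 further: 0% = vehicle with enzyme and substrate and 100% = no enzyme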
Target sequence (Q9ULH1 325-724 limits assumed): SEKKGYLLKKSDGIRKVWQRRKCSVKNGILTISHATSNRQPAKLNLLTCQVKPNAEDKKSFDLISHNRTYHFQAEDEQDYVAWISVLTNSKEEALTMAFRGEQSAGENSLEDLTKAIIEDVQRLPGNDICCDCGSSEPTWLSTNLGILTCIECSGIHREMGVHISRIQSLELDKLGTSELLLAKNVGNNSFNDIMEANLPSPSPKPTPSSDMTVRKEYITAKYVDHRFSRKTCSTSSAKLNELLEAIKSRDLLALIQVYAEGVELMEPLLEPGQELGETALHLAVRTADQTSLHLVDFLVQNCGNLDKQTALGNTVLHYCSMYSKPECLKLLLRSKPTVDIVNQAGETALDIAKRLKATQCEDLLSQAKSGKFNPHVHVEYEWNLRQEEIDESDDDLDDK
* marks the source's active call; other numbers are inactive results; . = no result shown.

SMILES	Statin myotox sup	A3G deaminase	A3A deaminase	Mot1-301 SUMO	ARFGAP1 inh	ASAP1 inh
Cc1noc(C)c1S(=O)(=O)Nc1ccc2c(c1)CC(=O)N([C@H](C)CO)C[C@@H](C)[C@H](CN(C)Cc1ccc(Cl)c(Cl)c1)O2	87*	.	.	.	.	.
COc1cc(C)c(S(=O)(=O)n2ccc(C)n2)cc1C	113*	1	5	-14	-5	15
O=C(COc1ccc(Cl)cc1)NCCCn1ccnc1	72*	4	3	-7	-20	-11
COc1ccc(NC(=O)CCNS(=O)(=O)c2cc(Br)cnc2N)c(OC)c1	0	-6	-3	-2	-4	2
CCCCN1C(=S)SC(C)(C)C1/[N+]([O-])=C/c1cccnc1 (stereo not given)	98*	-4	-1	15	6	4
C[C@H]1CN([C@@H](C)CO)C(=O)c2cc(NC(=O)Nc3ccc4c(c3)OCO4)ccc2O[C@@H]1CN(C)C(=O)Nc1ccc(C(F)(F)F)cc1	91*	.	.	.	.	.
C[C@@H]1CN([C@@H](C)CO)C(=O)CCCn2cc(nn2)CO[C@@H]1CN(C)S(C)(=O)=O	-5	.	.	.	.	.
COCC(=O)Nc1ccc2c(c1)C(=O)N(C)C[C@H](OC)[C@H](C)CN(Cc1cc(F)ccc1F)[C@@H](C)CO2	6	.	.	.	.	.
COCC(=O)N(C)C[C@@H]1Oc2cc(C#CCC(C)C)ccc2S(=O)(=O)N([C@H](C)CO)C[C@H]1C	32	.	.	.	.	.
O=C1CC(/C=C/c2ccc(Cl)cc2)=Nc2ccccc2N1	37	-7	-4	568*	5	13
CO[C@H]1CN(C)C(=O)c2cc(NC(=O)C3CC3)ccc2OC[C@H](C)N(C(=O)CN(C)C)C[C@@H]1C	-9	.	.	.	.	.
C[C@@H]1CN([C@@H](C)CO)C(=O)c2cc(NC(=O)c3ccncc3)ccc2O[C@@H](C)CCCCO[C@@H]1CN(C)Cc1ccc(C(F)(F)F)cc1	121*	.	.	.	.	.
CC(=O)C1C(c2ccccc2)c2c(n[nH]c2C)CC1(C)O (stereo not given)	0	-4	-4	-1	-15	3
Cc1cc(C(=O)Nc2cccc3c2O[C@H](CN(C)C(=O)Nc2ccc(C(F)(F)F)cc2)[C@@H](C)CN([C@H](C)CO)C3=O)n(C)n1	-48	.	.	.	.	.
O=C(Nc1ccccc1)C1CC(=O)N(Cc2ccccc2)C1 (stereo not given)	2	1	20	-11	5	-9
C[C@@H]1CN([C@H](C)CO)C(=O)c2cc(NS(=O)(=O)c3ccc(F)cc3)ccc2O[C@H]1CN(C)S(=O)(=O)c1ccccc1	-5	.	.	.	.	.
CCOC(=O)C1C(c2cccc(F)c2)NC(=S)NC1(O)C(F)(F)F (stereo not given)	98*	-2	-3	12	-7	-7
C[C@@H]1CN([C@H](C)CO)C(=O)c2cc(-c3ccccc3)cnc2O[C@@H]1CN(C)C(=O)c1ccccc1F	0	.	.	.	.	.
CO[C@@H]1CN(C)C(=O)c2ccc(NS(C)(=O)=O)cc2OC[C@@H](C)N(C(=O)C2CC2)C[C@@H]1C	-2	.	.	.	.	.
Cc1cccc(C(=O)Nc2nnc(-c3ccc(C(C)(C)C)cc3)s2)c1	83*	-3	-1	0	-7	17
CCCN1CCN(C(=O)Nc2ccc(C(=O)OCC)cc2)CC1	109*	3	2	-8	-3	-8
O=C(c1ccncc1)N1CCN(S(=O)(=O)c2cccc(F)c2)CC1	9	3	27	-8	9	-11
COc1ccccc1NC(=O)NC1(C(=O)N2CCCCCC2)CCCCC1	106*	-2	4	.	5	7
O=C(C[C@@H]1C=C[C@H](NC(=O)C2CCC2)[C@@H](CO)O1)Nc1nccs1	-1	.	.	.	.	.
O=C(c1cc2ccccc2o1)N1CCCCCC1	1	-3	0	195	-4	7
SMILES	Statin myotox sup	A3G deaminase	A3A deaminase	Mot1-301 SUMO	ARFGAP1 inh	ASAP1 inh
CN(C)C(=O)c1ccc(-c2ccc([C@@H]3[C@H](CO)N4CCCCN(Cc5ccncc5)C[C@@H]34)cc2)cc1	5	.	.	.	.	.
C[C@H](CO)N1C[C@H](C)[C@H](CN(C)S(=O)(=O)c2ccc(Cl)cc2)OCc2cn(nn2)CCCC1=O	9	.	.	.	.	.
Cc1ccc(C(=O)n2nc(-c3ccco3)nc2N)cc1	81*	2	0	266	8	-1
CO[C@@H]1CC[C@@H]2CCOc3c(C#N)cccc3C(=O)N(C)[C@H](C)C(=O)N(C)C[C@@H]1O2	0	.	.	.	.	.
S=C(NCCc1c[nH]c2ccccc12)NC1CCCC1	.	-6	-6	3	-1	-1
Cc1ccccc1-c1nc(CN2CCC(C(=O)NCCCN3CC(C)CC(C)C3)CC2)c(C)o1 (stereo not given)	-18	-3	1	559*	9	-1
Cc1[nH][nH]c(=O)c1C(c1ccc(-c2cccc(Cl)c2)o1)c1c(C)[nH][nH]c1=O	4	36	-6	-16	.	.
C/C(=N\Nc1ccc(Cl)cc1)c1c(O)cc(C)oc1=O	.	33	1	332*	-18	-2
CN1CCN(C(=O)C[C@H]2CC[C@@H]3[C@@H](COc4ccc(NC(=O)C5CCOCC5)cc4C(=O)N3C)O2)CC1	-17	.	.	.	.	.
C[C@@H]1CN([C@H](C)CO)C(=O)c2cc(C#CC3CC3)cnc2O[C@H]1CN(C)S(=O)(=O)c1cccc(F)c1	11	.	.	.	.	.
O=C1Nc2ccccc2/C1=C/c1ccccc1Cl	-5	-3	-1	-8	-1	2
COc1ccccc1CNC(=O)C[C@H]1CC[C@@H]2[C@H](COC[C@H](O)CN2C(=O)Nc2ccc(Cl)cc2)O1	-21	.	.	.	.	.
Cc1ccc(NS(=O)(=O)c2ccc3c(c2)n(C)c(=O)n3C)c(C)c1	-8	-5	0	355*	6	1
CNC[C@@H]1Oc2cc(C#CC(C)(C)O)ccc2S(=O)(=O)N([C@@H](C)CO)C[C@H]1C	-17	.	.	.	.	.
N=c1oc2ccccc2cc1-c1nc2ccccc2c(=O)[nH]1	92*	6	1	8	-9	-7
COc1ccc(-c2cc(C3CC3)nc3sc(C#N)c(N)c23)cc1	77*	1	-7	-31	-7	-2
COc1cccc2cc(-c3ccnc(N)n3)oc12	-24	-4	2	-35	4	-3
C=CCN=C1NC(c2ccc(C(F)(F)F)cc2)C(C(=O)OC)=C(C)N1Cc1ccccc1C(F)(F)F (stereo not given)	.	.	.	.	18	2
COc1ccc(NC(=O)CN2c3cccc4cccc(c34)S2(=O)=O)cc1	99*	1	-1	13	-3	7
O=C(C[C@@H]1C[C@@H]2c3cc(NC(=O)Cc4ccncc4)ccc3O[C@@H]2[C@H](CO)O1)NCc1cccnc1	0	.	.	.	.	.
CCCCCCC(=O)N(O)C1CC(=O)N(c2ccc(Br)cc2)C1=O (stereo not given)	-19	1	3	338*	2	2
C=CCc1c(C)[nH]c2ccc(C)cc2c1=O	95*	-2	-1	-3	6	1
C[C@H](CO)N1C[C@H](C)[C@@H](CN(C)Cc2ccc(Cl)c(Cl)c2)Oc2ccc(NC(=O)C3CC3)cc2CC1=O	85*	.	.	.	.	.
COc1ccc(CNc2ncnc3cc(OC)c(OC)cc23)cc1	111*	1	-2	19	3	9

Screening data deposited in PubChem BioAssay by several laboratories.
